This is an account of results in ChEMBL document CHEMBL3098086, “Synthesis and biological evaluation of α-triazolyl chalcones as a new type of potential antimicrobial agents and their interaction with calf thymus DNA and human serum albumin” (Eur J Med Chem, 2014).

The structures appear in SMILES notation. ≈ marks a conversion by molar mass, not a printed value. Calls of active or inactive are those of the source. The rule behind the calls is not given here.

The target in data set [1] is T1, Albumin (Homo sapiens, UniProt P02768). Description: Ratio of binding affinity to human serum albumin in presence of Zn2+ to binding affinity to human serum albumin absence of Zn2+. It is filed as ADME. Conditions: isolated protein.
The target of data set [2] is T1, Albumin. Kind of data set: Ratio of binding affinity to human serum albumin in presence of Ni2+ to binding affinity to human serum albumin absence of Ni2+. It is filed as ADME. Conditions: isolated protein.
Data set [3] deals with T1, Albumin. Kind of data set: Ratio of binding affinity to human serum albumin in presence of Pb2+ to binding affinity to human serum albumin absence of Pb2+. It is filed as ADME. Conditions: isolated protein.
The target of data set [4] is T1, Albumin. Kind of data set: Ratio of binding affinity to human serum albumin in presence of Mg2+ to binding affinity to human serum albumin absence of Mg2+. It is filed as ADME. Conditions: isolated protein.
The target of data set [5] is T1, Albumin. Kind of data set: Ratio of binding affinity to human serum albumin in presence of K+ to binding affinity to human serum albumin absence of K+. It is filed as ADME. The note with it: isolated protein.
The target of data set [6] is T1, Albumin. Description: Ratio of binding affinity to human serum albumin in presence of Fe3+ to binding affinity to human serum albumin absence of Fe3+. In kind it is ADME. The note with it: isolated protein.
Data set [7] deals with T1, Albumin. Description: Ratio of binding affinity to human serum albumin in presence of Ca2+ to binding affinity to human serum albumin absence of Ca2+. In kind it is ADME. Conditions: isolated protein.
Data set [8] deals with T1, Albumin. Kind of data set: Ratio of binding affinity to human serum albumin in presence of Cu2+ to binding affinity to human serum albumin absence of Cu2+. In kind it is ADME. Conditions: isolated protein.
Data set [9] has as its target T1, Albumin. Kind of data set: Binding affinity to human serum albumin at pH 7.4 at 310 K by fluorescence quenching analysis. In kind it is ADME. The note with it: isolated protein. The procedure, abridged: (§1)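 Intrinsic HSA Trp fluorescence was quenched by compound titration at pH 7.4 and at 286, 298 or 310 K. Excitation was 295 nm, emission scanned 300–450 nm, both slits 2.5 nm, 1.0 cm quartz cells. Data were fitted by Stern–Volmer analysis to give KSV. Kq was calculated assuming an HSA fluorescence lifetime of 6.4 × 10^-9 s.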

Data set [10] has as its target T1, Albumin. Description: Binding affinity to human serum albumin at pH 7.4 at 286 K by fluorescence quenching analysis. The note with it: isolated protein. In kind it is ADME. The procedure, abridged: as §1
Data set [11] concerns the target T1, Albumin. Description: Binding affinity to human serum albumin at pH 7.4 at 298 K by fluorescence quenching analysis. It is filed as ADME. Conditions: isolated protein. The procedure, abridged:
as §1

Data set [12] has as its system DNA. Description: Binding affinity to calf thymus DNA by UV-vis absorption spectra analysis. It is filed as nucleic-acid assay. The note with it: Bos taurus.
The subject of data set [13] is DNA. Description: Displacement of neutral red from calf thymus DNA by UV-vis absorption spectra analysis. In kind it is nucleic-acid assay. The note with it: Bos taurus.
Data set [14] deals with Candida. Kind of data set: Antifungal activity against Candida mycoderma ATCC 96918 after 24 hrs by micro broth dilution method. Conditions: ATCC 96918, 24 h. It is filed as functional. The procedure, abridged:
(§2)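 Fungi: C. albicans ATCC 76615 and C. mycoderma ATCC 96918. MICs by two-fold broth microdilution in 96-well plates per NCCLS. Fluconazole served as positive control.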
(Broth dilution looks for growth in wells or tubes with falling amounts of substance.)

Data set [15] relates to Candida albicans. Kind of data set: Antifungal activity against Candida albicans ATCC 76615 after 24 hrs by micro broth dilution method. It is filed as functional. The note with it: ATCC 76615, 24 h. The procedure, abridged: as §2
The test system of data set [16] is Bacillus. Description: Antibacterial activity against Bacillus proteus ATCC 13315 after 24 hrs by twofold serial dilution method. It is filed as functional. Conditions: ATCC 13315, 24 h. The procedure, abridged: (§3)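 Bacterial strains: S. aureus ATCC 25923, B. subtilis ATCC 21216, M. luteus ATCC 4698, E. coli JM109, P. aeruginosa ATCC 27853, B. proteus ATCC 13315. MICs by two-fold broth microdilution in 96-well plates per NCCLS. Chloromycin and Norfloxacin served as positive controls.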

In data set [17] the test system is Pseudomonas aeruginosa. Description: Antibacterial activity against Pseudomonas aeruginosa ATCC 27853 after 24 hrs by twofold serial dilution method. In kind it is functional. The note with it: ATCC 27853, 24 h. The procedure, abridged:
as §3

Data set [18] has as its system Escherichia coli. Kind of data set: Antibacterial activity against Escherichia coli JM109 after 24 hrs by twofold serial dilution method. Conditions: JM109, 24 h. In kind it is functional. The procedure, abridged: as §3
In data set [19] the test system is Salmonella typhi. Description: Antibacterial activity against Bacillus typhi after 24 hrs by twofold serial dilution method. In kind it is functional, Salmonella enterica subsp. enterica serovar Typhi. Conditions: Salmonella enterica. The procedure, abridged: (§4)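 Two-fold broth microdilution per NCCLS recommendations. The MIC was read as the minimum inhibitory concentration. Chloromycin and Norfloxacin served as positive controls. Strains were Bacillus typhi (Gram-negative panel) and methicillin-resistant S. aureus N315.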

In data set [20] the test system is Micrococcus luteus. Description: Antibacterial activity against Micrococcus luteus ATCC 4698 after 24 hrs by twofold serial dilution method. In kind it is functional. Conditions: ATCC 4698, 24 h. The procedure, abridged:
as §3

The test system of data set [21] is Bacillus subtilis. Description: Antibacterial activity against Bacillus subtilis ATCC 21216 after 24 hrs by twofold serial dilution method. In kind it is functional. The note with it: ATCC 21216, 24 h. The procedure, abridged: as §3
Data set [22] relates to Staphylococcus aureus. Description: Antibacterial activity against Staphylococcus aureus ATCC 25923 after 24 hrs by twofold serial dilution method. It is filed as functional. Conditions: ATCC 25923, 24 h. The procedure, abridged:
as §3

The test system of data set [23] is Staphylococcus aureus. Description: Antibacterial activity against methicillin-resistant staphylococcus aureus N315 after 24 hrs by twofold serial dilution method. It is filed as functional. Conditions: N315, 24 h. The procedure, abridged: as §4

T1 sequence (P02768 whole entry): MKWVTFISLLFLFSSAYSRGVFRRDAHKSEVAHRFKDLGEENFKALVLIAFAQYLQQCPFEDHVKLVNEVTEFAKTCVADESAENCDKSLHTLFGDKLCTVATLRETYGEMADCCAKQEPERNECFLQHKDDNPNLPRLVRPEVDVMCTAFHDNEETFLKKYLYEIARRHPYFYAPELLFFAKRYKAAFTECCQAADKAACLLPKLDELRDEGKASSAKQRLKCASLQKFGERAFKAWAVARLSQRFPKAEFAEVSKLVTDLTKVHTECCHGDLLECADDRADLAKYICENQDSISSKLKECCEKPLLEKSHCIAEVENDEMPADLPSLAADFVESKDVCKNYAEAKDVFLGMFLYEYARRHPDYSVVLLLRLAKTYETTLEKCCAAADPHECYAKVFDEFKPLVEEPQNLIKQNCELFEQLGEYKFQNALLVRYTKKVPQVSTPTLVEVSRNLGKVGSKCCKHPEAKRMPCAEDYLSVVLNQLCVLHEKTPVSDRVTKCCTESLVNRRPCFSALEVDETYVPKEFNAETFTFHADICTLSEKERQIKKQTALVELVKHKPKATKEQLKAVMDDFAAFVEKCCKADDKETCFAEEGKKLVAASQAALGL

By MIC is commonly meant the lowest concentration that inhibits growth of the organism. Low readings indicate greater potency, high ones weaker potency. Regarding `O=C(/C(=C/c1ccccc1)n1cncn1)c1ccc(F)cc1N1CCCCC1`, the Ratio in data set [1] is recorded as 0.918; in data set [2] it was 0.835; in [3], 0.819; in data set [4] it was 1.068; in data set [5] it was 1.324; in [6], 1.151. The Ratio is recorded as 0.887 in [7] and 0.959 in data set [8]. Besides, the values for the KSV in data set [9], in data set [10] and in data set [11] were 5.84 ×10⁴ L/mol, 7.59 ×10⁴ L/mol and 6.72 ×10⁴ L/mol, respectively. Further, in data set [12], the Activity entry is “Dose-dependent effect”. This compound gave a K in data set [12] of 1.22 ×10⁴ L/mol. Besides, the outcome in [13] was Active. The MIC came to 8 mg/L (≈ 21.3 µM) in data set [14]; 16 mg/L (≈ 42.5 µM) in [15]; 8 mg/L (≈ 21.3 µM) in data set [16]; 16 mg/L (≈ 42.5 µM) in [17]; 16 mg/L (≈ 42.5 µM) in data set [18]; 8 mg/L (≈ 21.3 µM) in [19]. Besides, the MIC in data set [20] is 4 mg/L (≈ 10.6 µM); in data set [21], 8 mg/L (≈ 21.3 µM); in data set [22] it was 16 mg/L (≈ 42.5 µM); in data set [23], 4 mg/L (≈ 10.6 µM).
